# Reference: ChEMBL document CHEMBL1221211, “Synthesis enables identification of the cellular target of leucascandrolide A and neopeltolide” (Nat Chem Biol, 2008)
# Active and inactive are the calls of the source. The rule behind the calls is not given here.
# What was measured:
# A549 [1] = test: (§1) Inhibition of bc1 complex in human A549 cells assessed as reduction in ATP production in presence of 10 mM of 2-DG; type: cell-based
# Procedure, shortened: (§2)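 A549 cells seeded at 2500 cells/well, left 4 h, then given graded compound with or without 10 mM 2-deoxyglucose for 30 min; duplicate wells; ATP by luciferase luminescence, converted to nmol/cell via ATP standard curve; expressed as % of vehicle; IC50 from ATP decrease.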
# HCT-116 [2] = test: Inhibition of cell proliferation in human HCT116 cells in after 48 hrs; type: functional; conditions: HCT-116, 48 h
# HCT-116 [3] = test: Effect on cellular respiration in human HCT116 cells assessed as increase in NADH level at 0.5 uM by fluorescence assay; type: functional, cell-based
# Procedure, shortened: (§3)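 HCT116 cells seeded at 200 000 per collagen-coated dish, grown 41 h at 37°C, fresh medium 30–60 min; NADH autofluorescence by spinning-disk confocal microscopy (ex 350 ± 25, em 457 ± 25 nm) every 30 s at 37°C, baseline then 4 min after compound; % change from average initial vs post-addition fluorescence.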
# PC-3 [4] = test: Inhibition of cell proliferation in human PC3 cells in after 48 hrs; type: functional; conditions: PC-3, 48 h
# Saccharomyces cerevisiae [5] = test: Antifungal activity against Saccharomyces cerevisiae W303-1A harboring atg11 deficient mutant gene in galactose agar media at 50 uM after 24 hrs by spectrophotometry; type: functional, organism-based
# Saccharomyces cerevisiae [6] = test: Antifungal activity against Saccharomyces cerevisiae W303-1A harboring rvs161 deficient mutant gene supersensitive strain in galactose agar media at 50 uM after 24 hrs by spectrophotometry; type: functional, organism-based
# Saccharomyces cerevisiae [7] = test: Effect on NADH dehydrogenase in respiratory chain of Saccharomyces cerevisiae W303-1A mitochondria at […]
# 143B [8] = test: Inhibition of bc1 complex in human 143B cells assessed as reduction in ATP production in presence of […] of CCCP; type: cell-based
# HCT-116 [9] = test: Induction of cell cycle arrest in human HCT116 assessed as accumulation at S-phase at 100 uM after 24 hrs by FACS analysis; type: functional; conditions: HCT-116, 24 h
# [10] = target: T1, Succinate dehydrogenase [ubiquinone] cytochrome b small subunit, mitochondrial (Saccharomyces cerevisiae) (UniProt P37298); test: Effect on succinate:ubiquinone oxidoreductase activity of respiratory chain in Saccharomyces cerevisiae W303-1A mitochondria at […]
# T1 sequence (whole entry): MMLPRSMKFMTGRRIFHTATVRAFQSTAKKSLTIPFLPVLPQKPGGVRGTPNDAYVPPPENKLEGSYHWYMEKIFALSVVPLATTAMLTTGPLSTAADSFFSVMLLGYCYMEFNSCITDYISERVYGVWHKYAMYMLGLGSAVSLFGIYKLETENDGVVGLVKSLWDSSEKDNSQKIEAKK
# Saccharomyces cerevisiae [11] = test: Antifungal activity against Saccharomyces cerevisiae W303-1A harboring snf4 deficient mutant gene in galactose agar media at 50 uM after 24 hrs by spectrophotometry; type: functional, organism-based
# Saccharomyces cerevisiae [12] = test: Antifungal activity against Saccharomyces cerevisiae W303-1A in glucose agar media at 1 ug […] by disk diffusion method; type: functional; conditions: read-out: DIZ
# Procedure, shortened: (§4)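 W303-1A grown to saturation in YPD at RT, diluted 10-fold, spread onto YPD (2% glucose) or YPGly (3% v/v glycerol) agar; compound in 20 μl water applied to paper discs placed on agar; plates incubated 2–3 days at 30°C; growth-inhibition zone diameter read.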
# Saccharomyces cerevisiae [13] = test: Inhibition of Saccharomyces cerevisiae NADH oxidase at 10 nM
# HCT-116 [14] = test: Effect on cellular respiration in human HCT116 cells assessed as increase in NADH level at 2.5 uM by fluorescence assay; type: functional; procedure, shortened: as §3
# HCT-116 [15] = test: Induction of cell cycle arrest in human HCT116 assessed as accumulation at G2/M-phase at 100 uM after 24 hrs by FACS analysis; type: functional
# HCT-116 [16] = test: Induction of cell cycle arrest in human HCT116 assessed as accumulation at G1-phase at 100 uM after 24 hrs by FACS analysis; type: functional
# [17] = Inhibition of bovine Cytochrome b-c1 complex; set-up: species or system Bos taurus
# Procedure, shortened: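 Bovine heart mitochondrial bc1 complex purified (DEAE wash 150 mM NaCl, 150–400 mM NaCl gradient), diluted to 0.686 mg/ml in 50 mM phosphate pH 7.5, 300 mM NaCl, 0.1 g/l dodecyl maltoside; activity assayed in 40 mM potassium phosphate pH 7.4, 0.5 mM EDTA by monitoring reduction of equine cytochrome c; dose-response.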
# Saccharomyces cerevisiae [18] = test: Antifungal activity against Saccharomyces cerevisiae W303-1A in glycerol agar media at 1 ug […] by disk diffusion method; type: functional; conditions: read-out: DIZ; procedure, shortened: as §4
# Saccharomyces cerevisiae [19] = test: Antifungal activity against Saccharomyces cerevisiae petite strain in glucose agar media at 0.5 ug […] by disk diffusion method; type: functional; conditions: read-out: DIZ
# Procedure, shortened: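 Petite (ρ0) W303-1A made by ethidium bromide (25 μg/ml) treatment in minimal glucose medium, regrown drug-free, identified as white colonies failing to grow on YPGly. Saturated YPD culture diluted 10-fold, spread on glucose agar; compound in 20 μl water on paper discs; 2–3 days at 30°C; zone of inhibition read.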
# Saccharomyces cerevisiae [20] = test: Antifungal activity against Saccharomyces cerevisiae W303-1A in galactose agar media at 50 uM after 24 hrs by spectrophotometry; type: functional, organism-based
# [21] = Inhibition of Saccharomyces cerevisiae Cytochrome b-c1 complex
# 143B [22] = test: Inhibition of bc1 complex in human 143B cells assessed as reduction in oxygen uptake at 25 nM in presence of […] of CCCP; type: cell-based
# Procedure, shortened: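 143B cells (4 × 10^6 per aliquot) in serum-free medium in stirred respirometer chamber at 37°C; O2 consumption by oxygen electrode; compound added dose-wise, then CCCP uncoupler added to test whether respiration returns.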
# Saccharomyces cerevisiae [23] = test: Inhibition of cellular respiration in Saccharomyces cerevisiae W303-1A assessed as level of cytochrome b at 10 uM in presence of inhibitor; type: functional, organism-based
# Saccharomyces cerevisiae [24] = test: Antifungal activity against Saccharomyces cerevisiae W303-1A harboring snf6 deficient mutant gene in galactose agar media at 50 uM after 24 hrs by spectrophotometry; type: functional, organism-based
# A549 [25] = test: Inhibition of bc1 complex in human A549 cells assessed as reduction in ATP production; type: cell-based; procedure, shortened: as §2
# A549 [26] = test: Inhibition of cell proliferation in human A549 cells in after 48 hrs; type: functional; conditions: A549, 48 h
# [27] = as §1; type: cell-based; procedure, shortened: as §2
# Saccharomyces cerevisiae [28] = test: Antifungal activity against Saccharomyces cerevisiae W303-1A harboring kcs1 deficient mutant gene in galactose agar media at 50 uM after 24 hrs by spectrophotometry; type: functional, organism-based
# Saccharomyces cerevisiae [29] = test: Effect on cytochrome c oxidase activity of respiratory chain in Saccharomyces cerevisiae W303-1A mitochondria at […]
# Saccharomyces cerevisiae [30] = test: Antifungal activity against Saccharomyces cerevisiae W303-1A in glucose agar media at 0.5 ug after 2 to 3 days by disk diffusion method; conditions: read-out: DIZ
# SK-OV-3 = test: Cytotoxicity against human SKOV3 cells; type: functional
# SK-MEL-5 = test: Cytotoxicity against human SK-MEL-5 […]; type: functional
# SF-268 = test: Cytotoxicity against human SF268 cells; type: functional
# Malme-3M = test: Cytotoxicity against human MALME-3M cells; type: functional
# DU-145 = test: Cytotoxicity against human DU145 cells; type: functional
# OVCAR-8 = test: Cytotoxicity against human OVCAR8 cells; type: functional
# 786-0 = test: Cytotoxicity against human 786-0 cells; type: functional
# PC-3 [31] = test: Cytotoxicity against human PC3 cells; type: functional
# NCI/ADR-RES = test: Cytotoxicity against human NCI/ADR-RES cells; type: functional
# HCT-116 [32] = test: Induction of cell cycle arrest in human HCT116 assessed as accumulation at S-phase at 10 uM after 24 hrs by FACS analysis; type: functional
# HCT-116 [33] = test: Induction of cell cycle arrest in human HCT116 assessed as accumulation at G2/M-phase at 10 uM after 24 hrs by FACS analysis; type: functional
# A549 [34] = test: Cytotoxicity against human A549 cells; type: functional
# MCF7 = test: Cytotoxicity against human MCF7 cells; type: functional
# K562 = test: Cytotoxicity against human K562 cells; type: functional
# M14 = test: Cytotoxicity against human M14 cells; type: functional
# NCI-H226 = test: Cytotoxicity against human NCI-H226 cells; type: functional
# HCT-116 [35] = test: Cytotoxicity against human HCT116 cells; type: functional
# HCT-116 [36] = test: Induction of cell cycle arrest in human HCT116 assessed as accumulation at G1-phase at 10 uM after 24 hrs by FACS analysis; type: functional
# CAKI-1 = test: Cytotoxicity against human Caki1 cells; type: functional
structure (smiles),measurement,setting,value
CC(=O)O[C@H]1C(=O)[C@@]2(C)[C@H]([C@H](OC(=O)c3ccccc3)[C@]3(O)C[C@H](OC(=O)[C@H](O)[C@@H](NC(=O)c4ccccc4)c4ccccc4)C(C)=C1C3(C)C)[C@]1(OC(C)=O)CO[C@@H]1C[C@@H]2O,inhibition,A549 [1],inactive
CCCCC[C@H]1C[C@@H]2CCC[C@@H](C[C@@H](OC)C[C@@H]3C[C@@H](OC(=O)/C=C\CCc4coc(/C=C\CNC(=O)OC)n4)C[C@H](CC(=O)O1)O3)O2,GI50,HCT-116 [2],0.0003 µM
same,Activity,HCT-116 [3],Active
same,GI50,PC-3 [4],0.0008 µM
same,Activity,Saccharomyces cerevisiae [5],Active
same,Activity,Saccharomyces cerevisiae [6],Active
same,Activity,Saccharomyces cerevisiae [7],inactive
same,inhibition,143B [8],Dose-dependent effect
same,inhibition at 100 µM,HCT-116 [9],27%
same,Activity,[10],inactive
same,Activity,Saccharomyces cerevisiae [11],Active
same,zone of inhibition at 1 µg/disc,Saccharomyces cerevisiae [12],25 mm
same,inhibition,Saccharomyces cerevisiae [13],Active
same,Activity,HCT-116 [14],40%
same,Activity,HCT-116 [15],6%
same,Activity,HCT-116 [16],61%
same,IC50,[17],0.006 µM
same,zone of inhibition at 1 µg/disc,Saccharomyces cerevisiae [18],36 mm
same,zone of inhibition at 0.5 µg/disc,Saccharomyces cerevisiae [19],21 mm
same,Activity,Saccharomyces cerevisiae [20],Active
same,IC50,[21],0.0018 µM
same,inhibition,143B [22],Active
same,inhibition,Saccharomyces cerevisiae [23],Active
same,Activity,Saccharomyces cerevisiae [24],Active
same,inhibition,A549 [25],inactive
same,GI50,A549 [26],0.0008 µM
same,IC50,[27],0.0026 µM
same,Activity,Saccharomyces cerevisiae [28],Active
same,Activity,Saccharomyces cerevisiae [29],inactive
CCC[C@@H]1C[C@H](OC)C[C@H](C)C[C@@H]2C[C@@H](OC(=O)/C=C\CCc3coc(/C=C\CNC(=O)OC)n3)C[C@H](CC(=O)O1)O2 [NEOPELTOLIDE],GI50,HCT-116 [2],0.0005 µM
same,GI50,PC-3 [4],0.0003 µM
same,Activity,Saccharomyces cerevisiae [7],inactive
same,Activity,[10],inactive
same,zone of inhibition at 1 µg/disc,Saccharomyces cerevisiae [12],33 mm
same,IC50,[17],0.002 µM
same,zone of inhibition at 1 µg/disc,Saccharomyces cerevisiae [18],46 mm
same,IC50,[21],0.0006 µM
same,inhibition,A549 [25],inactive
same,GI50,A549 [26],0.0005 µM
same,IC50,[27],0.0013 µM
same,Activity,Saccharomyces cerevisiae [29],inactive
C[C@@H]1C[C@@H]([C@H](O)CC2CC(=O)NC(=O)C2)C(=O)[C@@H](C)C1 [CYCLOHEXIMIDE],zone of inhibition at 0.5 µg/disc,Saccharomyces cerevisiae [30],30 mm
COC(=O)NC/C=C\c1nc(CC/C=C\C(=O)O[C@@H]2C[C@H]3C[C@H](OC)C[C@H]4O[C@@H](CC[C@@H]4C)C[C@H](/C=C/CC(C)C)OC(=O)C[C@@H](C2)O3)co1,GI50,SK-OV-3,0.67 µM
same,GI50,SK-MEL-5,0.67 µM
same,GI50,SF-268,0.28 µM
same,GI50,Malme-3M,0.67 µM
same,GI50,DU-145,0.67 µM
same,GI50,OVCAR-8,0.28 µM
same,GI50,786-0,0.28 µM
same,GI50,PC-3 [31],0.28 µM
same,GI50,NCI/ADR-RES,0.67 µM
same,Activity,HCT-116 [32],17%
same,Activity,HCT-116 [33],8%
same,GI50,A549 [34],0.67 µM
same,GI50,MCF7,0.28 µM
same,GI50,K562,0.28 µM
same,GI50,M14,0.28 µM
same,GI50,NCI-H226,0.28 µM
same,GI50,HCT-116 [35],0.67 µM
same,Activity,HCT-116 [36],71%
same,GI50,CAKI-1,0.67 µM
